Measured values pooled from the literature.
Compare with care: the assays were run in different laboratories.
Dipeptidyl peptidase 8: Dipeptidyl peptidase 8 (Homo sapiens, UniProt Q6V1X1)
HDAC8: Histone deacetylase 8 (HDAC8, Homo sapiens, UniProt Q9BY41)
PRKCA: Protein kinase C alpha type (PRKCA, Homo sapiens, UniProt P17252)
TACR2: Substance-K receptor (TACR2, Homo sapiens, UniProt P21452)

Compound | target | observed | action | method | concentration | inhibition
N#Cc1ccc(NCCNCC(=O)N2N=CCC2C#N)nc1 (stereo not shown) | Dipeptidyl peptidase 8 | enzyme activity | inhibitor |  | 1 µM | 0%
CCN(CC)CCCC[C@H](NC(=O)[C@H](CC(C)C)NC(=O)[C@H](C)NC(=O)[C@H](Cc1ccccc1)NC(=O)c1ccc(C(C)(C)C)cc1)C(=O)N[C@@H](CO)C(=O)OC | Mu-type opioid receptor (OPRM1, Homo sapiens, UniProt P35372) | ligand displacement |  | radioligand | 10 µM | 51%
O=c1ccc2cc3ccoc3cc2o1 | HDAC8 | enzyme activity | inhibitor |  | 10 µM | 30.7%
COc1cc(Nc2ncc(F)c(Nc3ccc4c(n3)NC(=O)C(C)(C)O4)n2)cc(OC)c1OC | Ephrin type-A receptor 6 (EPHA6, Homo sapiens, UniProt Q9UF33) | binding |  | competition with immobilised ligand | 10 µM | 82%
C#Cc1n[nH]c2c(-c3cn([C@@H](C)c4ccccc4)c(=O)[nH]c3=O)cc(F)cc12 | PRKCA | enzyme activity | inhibitor |  | 0.1 µM | 9.6%
COc1c2ccoc2cc2oc(=O)ccc12 | HDAC8 | enzyme activity | inhibitor |  | 10 µM | 34.4%
Cn1cc(-c2cccc(N3CCc4c(sc5c4CC(C)(C)C5)C3=O)c2CO)cc(Nc2ccncn2)c1=O | PRKCA | enzyme activity | inhibitor |  | 1 µM | 5%
CCOC(=O)c1ccc(OC(=O)CCCCCNC(=N)N)cc1 | Dipeptidyl peptidase 8 | enzyme activity | inhibitor |  | 10 µM | 13%
C[C@H](C(=O)N[C@H]1COc2ccccc2[C@@H]1S(C)(=O)=O)c1ccc(F)cc1 | TACR2 | cell-free assay |  |  | 10 µM | -21%
COCc1c(-c2cc3cc(C)cc(OC)c3s2)c2c(N)ncnn2c1CN1CCNC(=O)C1 | Nitric oxide synthase 1 (Nos1, Rattus norvegicus, UniProt P29476) | enzyme activity | inhibitor |  | 10 µM | -8%
Cn1cc(-c2cc(F)cc(N3CCn4c(cc5c4CCCC5)C3=O)c2CO)cc(Nc2ccc(N3CCN(C4COC4)CC3)cn2)c1=O | Testis-specific serine/threonine-protein kinase 2 (TSSK2, Homo sapiens, UniProt Q96PF2) | enzyme activity | inhibitor |  | 0.1 µM | 17%
CN(C)C(=O)COC(=O)Cc1ccc(OC(=O)c2ccc(NC(=N)N)cc2)cc1 | Ubiquitin carboxyl-terminal hydrolase 8 (USP8, Homo sapiens, UniProt P40818) | enzyme activity | inhibitor |  | 10 µM | 0%
c1ccc(C(NCCNC(c2ccccc2)c2ccccc2)c2ccccc2)cc1 | TACR2 | cell-free assay |  |  | 10 µM | 40%
C#Cc1n[nH]c2c(-c3cn(C(C)c4ccccn4)c(=O)[nH]c3=O)cc(F)cc12 (stereo not shown) | Tyrosine-protein kinase Yes (YES1, Homo sapiens, UniProt P07947) | enzyme activity | inhibitor |  | 1 µM | -0.2%
N=C(N)c1ccc2cc(OC(=O)c3ccc(N=C(N)N)cc3)ccc2c1 | Dipeptidyl peptidase 8 | enzyme activity | inhibitor |  | 10 µM | 8%
O=C(Nc1cccnn1)N1CCN([C@@H]2CCOc3cc(C(F)(F)F)ccc32)CC1 | Somatostatin receptor type 4 (SSTR4, Homo sapiens, UniProt P31391) | ligand displacement |  |  | 20 µM | 29%
